The full list was thinned out, with hits kept by preference.
NALP3 yeast inh – blocks the NALP3 inflammasome reconstituted in yeast. Yeast reconstituted NLRP3/ASC/caspase-1, beta-gal luminescence, 24 h. inhibition, % at 10 µM. hit rate 0.39% among 330,000. AID 2825;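 active = inhibition of 50% or more; inactive = inhibition below 50%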;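 note: plate controls were induced DMSO wells for no effect and uninduced yeast grown without galactose for full effect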
NALP1 yeast inh – NALP1 inhibition | hit rate 0.61% among 280,000 | S. cerevisiae NALP1/ASC/caspase-1 growth, X-gal OD620, 72 h | inhibition, % at 10 µM; in the data active = inhibition mostly above about 24%, no sharp cut-off; inactive = mostly below about 32%
PolyA inh – blocks polyadenylation in yeast reporter cells | S. cerevisiae SKY197-pL101 polyadenylation reporter, beta-gal luminescence; efflux-impaired pdr1/pdr3 knockout yeast; score 100 = 6 SD above DMSO | activity score, % at 12 µM | hit rate 0.02% among 300,000 | AID 1875;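 active = lowest replicate activity score at least 50, where 100 means six control SD above control mean; inconclusive = lowest score under 50 but half or more replicates reach 50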;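 note: yeast exposed to compound for 9 h at 30 °C; higher score means more reporter readthrough which indicates perturbed polyadenylation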
Calb FLC – affects C. albicans growth with fluconazole; AID 1979; C. albicans CaCi-2 + fluconazole, Alamar Blue growth, 48 h; hit rate 0.57% among 300,000; growth inhibition, % (no concentration beside the values);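 active = growth inhibition above about 58% in most replicates, limit read from the data, passing the limit was not always enough; inconclusive = exactly half the replicates above a set limit; inactive = most replicates below a set limit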;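 note: all wells also contain fluconazole at 8 µg/ml as a sub-toxic cotreatment; 0% = median of DMSO wells and 100% = median of geldanamycin control wells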
T cruzi inh – blocks replication of Trypanosoma cruzi; T. cruzi beta-gal in NIH3T3, luminescence, 90 h; inhibition, % (no concentration beside the values); hit rate 1.4% among 300,000; AID 1885;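 active = mean inhibition across valid replicates above about 55%, limit read from the data; inconclusive = mean below that limit but half or more replicates reach it; inactive = mean below it, under half of replicates reach it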;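 note: signal also drops with host cell toxicity which is not excluded here; 0% = plate median of DMSO wells and 100% = zero luminescence signal; higher percent means less beta-gal luminescence so fewer parasites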
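System: mouse NIH/3T3 fibroblasts infected with β-gal-expressing T. cruzi Tulahuen C4 / Input: NIH/3T3 cells, 5,000 per well / Buffer or medium: Low-serum DMEM with 2% FBS / Probe or stimulus: 5000 reporter trypomastigotes per well / Schedule: ≥90 h infection period, 3 h prior cell attachment / Measured by: GalScreen luminescence, 60 min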
L major viab – inhibitors of Leishmania major promastigote growth; hit rate 9% among 200,000; inhibition, % at 10 µM; Leishmania major promastigotes, resazurin fluorescence viability; in the data active = inhibition above about 50%;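 note: promastigotes grown with compound for 44 hours at 28 °C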
* hit, by the source's call; ? = inconclusive; nt = not tested or not shown.

SMILES | NALP3 yeast inh | NALP1 yeast inh | PolyA inh | Calb FLC | T cruzi inh | L major viab
CCOc1ccc2[nH]c3c(N4CCc5ccccc5C4)ncnc3c2c1 | 13 | 24 | -8 | -1 | 35 | nt
COc1ccc(CC(=O)Nc2ccc(C(C)=O)cc2)cc1 | 15 | 10 | 10 | -5 | -17 | -1
CCC1(CC)NC(=O)N(CC(=O)OCC(=O)c2ccccc2OC)C1=O | 14 | nt | 3 | -1 | -3 | nt
CCOCCCN(C)C1CCN(C(=O)c2oc3ccccc3c2NC(=O)Cc2ccc(F)cc2)CC1 | 16 | 24 | 2 | 3 | ? | nt
Cc1nnc(SC(C)C(=O)Nc2ccc(Cl)cn2)n1Cc1ccccc1 (stereo not given) | 4 | -16 | 13 | 17 | -14 | -1
COCCNC(=O)C1CC(=O)N(C2CCCC2)C1 (stereo not given) | 24 | 13 | 4 | 14 | 15 | -5
CCOC(=O)c1c(-c2ccccc2)oc2cc(CN(C)C)c(O)c(CN(C)C)c12 | 15 | nt | -11 | -3 | 34 | 100*
Nc1c(S(=O)(=O)c2ccccc2)c2nc3ccccc3nc2n1/N=C/c1ccco1 | 4 | 12 | -13 | -5 | 22 | 17
O=[N+]([O-])c1ccc(/C=N/n2cnc3ccccc32)s1 | 6 | 54* | -23 | ? | 73* | 100*
C=C(C)C1CC=C(C)/C(=N/NC(=O)c2cccc([N+](=O)[O-])c2)C1 (stereo not given) | 15 | 23 | -7 | 0 | 1 | 100*
CC1CCN(c2nc(/C=C/c3ccccc3)nc3ccccc23)CC1 | 25 | 43 | -15 | -7 | 40 | 63*
Cc1ccc(-c2csc(N(CCCN(C)C)C(=O)c3ccco3)n2)cc1 | 25 | 14 | -3 | -2 | 48 | 27
CC(C)(C)NCCOCCOc1ccc(Cl)cc1C(C)(C)C | 16 | 15 | -13 | -35 | 36 | 91*
O=C(Nc1ccccc1Cl)NC1(C(=O)N2CCC(O)CC2)CCCCC1 | 18 | -3 | 10 | -4 | -23 | nt
CC(C)(C)NC(=O)CN(C(=O)c1snc(C(=O)NC2CCCCC2)c1N)c1ccc(F)cc1 | 20 | -4 | 2 | 19 | 9 | nt
COCCCNCCOCCOc1ccc(Cl)cc1C(C)(C)C | 28 | 37 | -30 | -27 | 41 | 100*
CC1(C)CC2(CC(c3ccc(F)cc3)c3ccc(O)cc3O2)NC(=S)N1 (stereo not given) | 6 | nt | 2 | 6 | 10 | nt
COc1ccc(/C=C2\CCCc3c2nc2ccccc2c3C(=O)OCC(=O)c2c(N)n(C)c(=O)n(C)c2=O)cc1 | 12 | 23 | -3 | 7 | 68* | 26
Cc1cc(NC(c2cccnc2)c2ccc3cccnc3c2O)no1 (stereo not given) | 24 | 12 | -6 | -5 | 50 | 99*
CCOc1ccc2nc(NCCNC(=S)NCCCN(C)C)c(C#N)cc2c1 | 10 | -9 | 19 | 27 | 18 | 56*
Cc1ccc(NC(=O)CNC(=O)Cc2cccc3ccccc23)c(O)c1 | 20 | nt | 19 | 3 | -11 | nt
COc1ccc(-c2nsc(SCC(=O)NCc3ccc4c(c3)OCO4)n2)cc1 | 16 | 25 | -24 | 3 | 14 | 99*
Cn1c(=O)oc2cc(S(=O)(=O)N3CCN(Cc4ccc5c(c4)OCO5)CC3)ccc21 | 13 | -1 | -21 | -33 | 3 | 76*
N#CC1=C(N)Oc2cc3ccccc3cc2C1c1cccs1 (stereo not given) | 1 | 12 | -4 | 8 | -5 | 3
CCN(CC)S(=O)(=O)c1cccc(NC(=O)c2cncc(Br)c2)c1 | 13 | 6 | -7 | -9 | 13 | 99*
SMILES | NALP3 yeast inh | NALP1 yeast inh | PolyA inh | Calb FLC | T cruzi inh | L major viab
O=[N+]([O-])c1ccc2nonc2c1Nc1ccccc1 | 11 | 4 | 0 | 25 | -2 | nt
Cc1ccc(CNC(=O)C2CCCC2)cc1 | 1 | nt | 20 | 5 | -5 | nt
COc1ccc(-c2cc(C#N)nc(N3CCN(C)CC3)n2)cc1 | 18 | 19 | 0 | -39 | 66* | 25
COc1ccc(Cl)cc1C(=O)NNC1CC(=O)N(Cc2ccc(Cl)cc2)C1=O (stereo not given) | 8 | 28 | 0 | 25 | 6 | -4
Cc1csc(NC(=O)C2CCCN(S(=O)(=O)c3ccc(Br)s3)C2)n1 (stereo not given) | 6 | 15 | 4 | 23 | -4 | 61*
Cc1ccsc1CN1CCC(C(=O)NCc2ccccc2Cl)CC1 | 7 | 21 | 8 | -5 | 10 | 92*
CCOC(=O)N1CCC(N(CCOC)C(=S)Nc2cccc(SC)c2)CC1 | 5 | 1 | 9 | 13 | 6 | 65*
CCOc1cc(CNCCCN2CCOCC2)cc(Br)c1OCC(=O)Nc1cccc(C(F)(F)F)c1 | 15 | 22 | -1 | 63 | -22 | 101*
O=[N+]([O-])c1cccc(/C=N/Nc2nc(N3CCOCC3)nc(N3CCOCC3)n2)c1 | 12 | 7 | 3 | 13 | -8 | 73*
Cc1ccc(S(=O)(=O)Nc2ccccc2-c2ccccc2NS(=O)(=O)c2ccc(C)cc2)cc1 | 13 | 7 | -10 | -2 | -5 | 96*
O=C1CC(N(CCc2ccccc2)C(=S)Nc2cc(Cl)ccc2Cl)C(=O)N1c1c(Cl)cccc1Cl (stereo not given) | 6 | 8 | -9 | 1 | 47 | 99*
Cc1ccc2nc(-c3cccc(S(=O)(=O)N(C)C)c3)cn2c1 | -34 | -4 | 12 | 2 | -3 | 17
COC(=O)C1C(O)C(C)C(O)C(C)(O)/C=C\C=C(/C)C(=O)Nc2c(C)c(OC(C)=O)c3c(c2O)C(=O)C(C)=C2OCOC(=C23)/C(C)=C/C(C)(O)C(O)C(C)C1O (stereo not given) | 11 | 12 | 8 | 23 | -2 | nt
Cc1cc(NC(=O)CSc2nc(-c3ccccc3Cl)nc3c2c(=O)n(C)c(=O)n3C)no1 | -1 | 7 | -12 | 28 | 3 | 0
Cc1ccc(-n2nnnc2-c2cnc3ccc(Cl)cc3c2-c2ccccc2)cc1 | 3 | 4 | 7 | -9 | 1 | -4
COc1ccc(-n2c(=S)[nH]c3cc(C(=O)Nc4ccc(C)c(F)c4)ccc3c2=O)c(OC)c1 | 2 | -5 | -15 | -8 | 16 | nt
COc1cc(/C=C2/C(=O)NN(c3ccc(Cl)cc3)C2=O)ccc1OC(=O)c1ccco1 | -19 | -9 | -17 | -29 | 6 | 52*
CCOC(=O)c1ccc(S(=O)(=O)N2CCN(C(C)=O)CC2)cc1 | -11 | 6 | 10 | 22 | -17 | -3
O=C(N/N=C/c1cc(Br)c(Br)s1)c1ccncc1 | -4 | 4 | -3 | 26 | 39 | 98*
CSc1ccc(OC2CCN(Cc3ccccc3)CC2)cc1 | 12 | 31 | -19 | -40 | 16 | 94*
COc1ccc(-c2nn(-c3ccccc3)cc2/C=N/NC(N)=S)cc1OC | nt | 15 | 19 | 0 | 37 | 80*
Cc1cccc(N2CCN(C(c3ccccc3)c3nnnn3C(C)(C)C)CC2)c1C (stereo not given) | 20 | 11 | 8 | -7 | 14 | 45
CCCN(CCC)S(=O)(=O)c1ccc(C(=O)Nc2nnc(-c3cc(OC)cc(OC)c3)o2)cc1 | 13 | 3 | -7 | 0 | 58* | 100*
O=[N+]([O-])c1ccc(Cl)c(CN2CCC(O)CC2)c1 | 8 | 21 | 5 | -1 | -16 | 62*
CCOC(=O)CC(NC(=O)c1ccc(C)cc1)c1ccc(OC)cc1 (stereo not given) | 0 | 7 | 6 | 6 | 2 | 7
CC(=O)Nc1ccc(C(=O)OCc2ccc(Cl)c(Cl)c2)cc1 | 15 | 15 | -24 | 22 | 1 | 62*

Screens: PubChem BioAssay, several laboratories
